Published values from different studies.
Observed: cell growth or viability

Compound	cell line	method	time	measurement	value
Cc1c(C(=O)O)ccc2c3n(nc12)[C@@H]1[C@H](C3)N(CC2CC2)[C@@]2(C(=O)Nc3cc(Cl)ccc32)[C@H]1c1cccc(Cl)c1F	Rh18			GI50	0.00023 µM
C=CC(=O)NC1CCN(c2ncc3ncnc(Nc4ccc(Oc5ccc6c(c5)ncn6C)c(C)c4)c3n2)CC1	SNU-601			EC50	0.00422 µM
CNC(=O)c1cc(Oc2ccc(NC(=O)Nc3ccc(Cl)c(C(F)(F)F)c3)cc2)ccn1	NCI-H23	MTT	72 h	IC50	4.25 µM
O=C(NO)c1ccc(CNc2nc3cccc(-c4ccc5c(c4)OCO5)n3n2)cc1	NCI-H23	SRB		GI50	0.66 µM
C=CC(=O)c1cccnc1Nc1cc(C(F)(F)F)ccc1OCc1ccccc1	NCI-H23	SRB	48 h	GI50	16.5 µM
C=CC(=O)N1CCN(c2nc(=O)n(-c3c(C)ccnc3C(C)C)c3nc(-c4c(O)cccc4F)c(F)cc23)[C@@H](C)C1	SW1573	ATP luminescence		IC50	> 10 µM
O=C(O)c1cccnc1Nc1cccc(C(F)(F)F)c1	NCI-H23	SRB	48 h	GI50	> 30 µM
Cc1cc(/C=C/C#N)cc(C)c1Nc1ccnc(Nc2ccc(C#N)cc2)n1	C6661	MTT	48 h	IC50	4.67 µM
C=CC(=O)c1cccnc1Nc1cc(C(F)(F)F)ccc1OC	NCI-H23	SRB	48 h	GI50	6.67 µM
C[C@@H]1CC2=C(CN1Cc1cccc(C#N)c1)C(=O)N(Cc1ccc(Br)cc1)C1=NCCN12	MOLM-13	MTS		IC50	0.00793 µM
Cc1noc2c1-c1ccccc1C(c1ccc(Cl)cc1)=N[C@H]2CC(N)=O	MOLM-13	ATP luminescence	72 h	IC50	0.474 µM
COc1cc2nc(N3CCN(C(=O)c4ccco4)CC3)nc(N)c2cc1OC	C6661	MTT	48 h	IC50	27.4 µM
